Consider five compounds from ChEMBL document CHEMBL1135747, “Radiolabeling and in vivo behavior of copper-64-labeled cross-bridged cyclam ligands” (J Med Chem, 2002).

Series [1] can be described thus: Partition coefficient (logP). In kind it is physicochemical. To be noted: octanol/water. The gist of the method: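 Each ⁶⁴Cu complex was partitioned between octanol and water, shaken 1 h at room temperature, and 100 μL from each phase was counted. Log P is the log of the octanol/water count ratio, averaged over five samples.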
For series [2], the species on record is Rattus norvegicus. Nature of the series: Distribution in rat blood after 24 hr postinjection. In kind it is ADME, organism-based. To be noted: in vivo. The gist of the method:
(§1)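 ⁶⁴Cu-labeled complexes, at NCA and CA levels, were diluted in saline and injected into mature female Sprague–Dawley rats (180–200 g; n = 4). Each rat received up to 0.2 mL carrying 22 μCi. Rats were sacrificed at set times after injection, including 24 h. Organs were excised, weighed and counted against a weighed, counted standard. Values are %ID/g and %ID/organ ± sd.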

For series [3], the species on record is Rattus norvegicus. The experiment in a line: Distribution in rat kidney 24 hr postinjection. Format: ADME, organism-based. To be noted: in vivo. The gist of the method:
as §1

The species entered for series [4] is Rattus norvegicus. The experiment in a line: Distribution in rat liver after 24 hr postinjection. In kind it is ADME, organism-based. To be noted: in vivo. The gist of the method:
as §1

Usually logP stands for the decadic logarithm of the partition coefficient of the neutral form, usually between octanol and water. Higher therefore signals a more lipophilic compound. For the compound `CCN(CC)C(=O)CN1CCCN2CCN(CCCN(CC(=O)N(CC)CC)CC2)CC1`, the logP in series [1] was -1.95.
As for “Cu-1,4,8,11tetraaza-Cyclotetradecane-2,10-dione”, the Biodistribution is listed as 0.23 in the series filed under Rattus norvegicus [2], 0.097 in the series listed under Rattus norvegicus [3] and 0.7 in the series filed under Rattus norvegicus [4].
For `NC(=O)CCN1CCCN2CCN(CCC(N)=O)CCCN(CC1)CC2`, the logP in series [1] is -2.3.
On the same count and under the same terms, then `C1CNCCN2CCCNCCN(C1)CC2`, with -2.11.
“Cu-(4,8,11-Tris-carboxymethyl-1,4,8,11tetraaza-cyclotetradec-1-yl)-acetic acid”: the Biodistribution in the series listed under Rattus norvegicus [2] worked out at 0.21; in the series listed under Rattus norvegicus [3], 0.21; in the series filed under Rattus norvegicus [4], 0.49.
